ChEMBL document CHEMBL1154870, “Synthesis of tropolone derivatives and evaluation of their in vitro neuroprotective activity” (Eur J Med Chem, 2010)

Legend:
[1] = system: HT-22; test: Neuroprotective activity against glutamate-mediated oxidative stress-induced cell death in mouse HT22 cells assessed as survival after 24 hrs by MTT assay; type: functional, cell-based
In short: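 HT22 cells seeded at 4000/well in DMEM-Hepes-GlutaMAX with 10% FBS. After 24 h, 5 mM glutamate was added with or without test compound in fresh medium for 24 h. Viability was read by MTT formazan (OD 550 minus 670 nm), with DMSO vehicle controls. EC50 was the concentration keeping glutamate-exposed viability at 50% of unexposed cells. Mean ± SEM, ≥3 independent experiments.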

[2] = system: HT-22; test: Ratio of beta-thujaplicin EC50 to drug EC50 for mouse HT22 cells
[3] = system: HT-22; test: Neuroprotective activity against glutamate-mediated oxidative stress-induced cell death in mouse HT22 cells assessed as survival at 10 uM after 24 hrs by MTT assay; type: functional
In short: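 HT22 mouse hippocampal cells seeded at 4000/well in DMEM-Hepes-GlutaMAX with 10% FBS; after 24 h, challenged with 5 mM glutamate plus test compound in fresh medium for 24 h. MTT formazan read as dOD 550–670 nm. % neuroprotection = (CD_vehicle − CD_compound)/CD_vehicle; efficacy classed full/partial/weak as 67–100, 34–66, ≤33%. Mean of ≥3 independent experiments.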

Compound | EC50 ([1]; Mus musculus, HT-22, 24 h) [nM] | Ratio EC50 [2] | Efficacy [3] [%] | EC50 ([1]; ht-22) [nM]
O=c1c(O)ccccc1CN1CCOCC1 | > 10000 | <0.5 | – | –
COc1cc(C(C)C)ccc(Cn2cc(Cc3ccccc3)nn2)c1=O | > 10000 | <0.5 | 30 | –
CC(C)c1ccc(CN2CCOCC2)c(=O)c(O)c1 | 2560 | 1.9 | 87 | –
COc1cc(C(C)C)ccc(COc2ccccn2)c1=O | > 10000 | <0.5 | – | –
CCOC(=O)N1CCN(Cc2ccc(C(C)C)cc(O)c2=O)CC1 | 1400 | 3.4 | 88 | –
CC(C)c1ccc(CN2CCN(c3ccc([N+](=O)[O-])cc3)CC2)c(=O)c(O)c1 | 1700 | 2.8 | 91 | –
CC(C)c1ccc(CN2CCN(Cc3ccc([N+](=O)[O-])cc3)CC2)c(=O)c(O)c1 | 960 | 5 | 100 | –
Cc1c(C)c2c(c(C)c1O)CCC(C)(C(=O)N1CCN(Cc3ccc(C(C)C)cc(O)c3=O)CC1)O2 (configuration not stated) | 80 | 60 | 62 | –
Cc1c(C)c2c(c(C)c1O)CCC(C)(C(=O)NCCN1CCN(Cc3ccc(C(C)C)cc(O)c3=O)CC1)O2 (configuration not stated) | 90 | 53 | 89 | –
CC(C)c1ccc(CN2CCN(Cc3ccc(C(C)C)cc(O)c3=O)CC2)c(=O)c(O)c1 | 920 | – | – | –
CC(C)c1cccc(=O)c(O)c1 [HINOKITIOL] | 4800 | 1 | 62 | –
O=c1cccccc1O [TROPOLONE] | > 10000 | <0.5 | – | –
VITAMIN E | – | – | – | 200
